Measured values published in PubChem BioAssay AID651935 (Vanderbilt Specialized Chemistry Center, 2012).
Activity calls are given as the source filed them. The rule behind the calls is not given here.

Target: Muscarinic acetylcholine receptor M4 (Rattus norvegicus) (UniProt P08485)
Assay: M4 receptor potentiation by M5-directed compounds, selectivity assay for M5 PAM discovery project, CHO cells, rat M4, calcium flux (AID 651935)
Conditions: CHO-K1 rat M4/Gqi5, Fluo-4 calcium flux, ACh EC20; series mostly up to 30 µM
In short: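 Material: CHO-K1 cells stably expressing rat M4 receptor with chimeric Gqi5; Buffer or medium: HBSS plus HEPES and probenecid, pH 7.4; Probe or stimulus: acetylcholine EC20; Dosing: 0.3% DMSO final; Times: dye load 45-60 min 37 °C, compound 1.5 min pre-incubation; Signal: Fluo-4 calcium fluorescence; Read-out: % of maximal acetylcholine response.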

Sequence of Muscarinic acetylcholine receptor M4 (Rattus norvegicus) (P08485 whole entry, looked up): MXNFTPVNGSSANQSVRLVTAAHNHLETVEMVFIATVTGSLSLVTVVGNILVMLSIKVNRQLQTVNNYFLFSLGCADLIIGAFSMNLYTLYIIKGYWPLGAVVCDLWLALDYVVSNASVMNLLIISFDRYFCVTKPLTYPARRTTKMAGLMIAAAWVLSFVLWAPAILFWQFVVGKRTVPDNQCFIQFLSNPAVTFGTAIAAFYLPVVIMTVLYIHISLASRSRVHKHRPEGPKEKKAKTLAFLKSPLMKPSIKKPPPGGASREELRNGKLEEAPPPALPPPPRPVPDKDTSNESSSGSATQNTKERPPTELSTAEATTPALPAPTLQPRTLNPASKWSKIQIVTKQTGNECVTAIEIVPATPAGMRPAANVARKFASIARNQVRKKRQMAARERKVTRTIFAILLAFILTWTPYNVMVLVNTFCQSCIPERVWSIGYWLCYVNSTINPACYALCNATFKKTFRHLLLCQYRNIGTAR

## O=C1C(=O)N(CCOc2ccccc2)c2ccc(OC(F)(F)F)cc21
  outcome: inactive
